In the library only some 3.7% were active in any assay of this set; here they are far more common.
KCNQ1 block – inhibitors of human KCNQ1 potassium channel; P51787; CHO-K1 KCNQ1, FluxOR thallium flux fluorescence; hits give high values; B-score at 10 µM; actives 1.3% (n = 310,000);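 active = compounds whose thallium flux B-score, printed positive for inhibition, exceeds three library SD while starting fluorescence stays within three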;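 note: channel opened by potassium depolarization with thallium stimulus after 20 min compound exposure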
hERG rescue – shields human hERG channel from block by proarrhythmic agents; Q12809; CHO-hERG, FluxOR thallium flux, dofetilide IC70 present; actives 0.51% (n = 310,000); activation (rescue from dofetilide block), less the hit threshold, % at 10 µM;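 active = activation above the mean of controls blocked by dofetilide plus 5 SD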;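 note: thallium influx through hERG after potassium depolarization seen as dye fluorescence rise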
KCNK9 block – human KCNK9 channel inhibition; B-score at 10 µM; actives 1.2% (n = 310,000); HEK293 KCNK9, FluxOR thallium flux fluorescence; hits give low values; Q9NPC2;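 active = ratio B-score over 3 SD below the library mean, with starting fluorescence within 5 SD of its mean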;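 note: negative B-score means less thallium flux so channel inhibition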
KCNK3 block – human KCNK3 channel inhibition, primary screen; O14649; CHO-KCNK3 thallium flux, FluxOR fluorescence; hits give low values; B-score at 10 µM; actives 0.84% (n = 340,000); AID 602410;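 active = B-score under library mean minus 4 SD, starting fluorescence ratio at most library mean plus 5 SD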;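 note: more negative B-score means stronger inhibition of thallium flux through KCNK3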
Target sequence (O14649 whole entry, looked up): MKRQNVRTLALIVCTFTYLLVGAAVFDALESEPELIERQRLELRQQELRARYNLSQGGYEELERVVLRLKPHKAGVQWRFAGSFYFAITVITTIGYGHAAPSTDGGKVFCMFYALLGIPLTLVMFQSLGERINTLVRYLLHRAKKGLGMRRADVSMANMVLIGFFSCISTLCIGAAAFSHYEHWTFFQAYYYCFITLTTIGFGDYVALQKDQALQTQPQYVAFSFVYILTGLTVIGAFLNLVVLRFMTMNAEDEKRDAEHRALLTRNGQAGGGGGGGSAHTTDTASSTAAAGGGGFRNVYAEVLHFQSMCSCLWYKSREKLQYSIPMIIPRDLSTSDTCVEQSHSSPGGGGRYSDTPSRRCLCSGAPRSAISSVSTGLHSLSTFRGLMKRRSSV
Kir21 block – inhibitors of mouse Kir2.1 inward-rectifier potassium channel | HEK293-Kir2.1, FluxOR thallium flux fluorescence; hits give low values | AID 1672 | actives 0.85% (n = 310,000) | B-score at 10 µM | P35561;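 active = fluorescence ratio B-score at or below minus 3 SD of library scores, with starting-brightness B-score within 2 SD, cut at about -4.2 in these data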;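 note: channel flux triggered by added potassium and thallium sulfate stimulus; B-score of peak minus minimum fluorescence over baseline after thallium stimulus; more negative B-score means stronger Kir2.1 block with less thallium influx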
KCNQ1 pot – human KCNQ1 channel potentiation or activation. P51787. CHO-K1 KCNQ1, thallium flux FluxOR fluorescence; hits give high values. B-score at 10 µM. actives 0.35% (n = 310,000). AID 2648;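 active = fluorescence ratio B-score, a plate-corrected score, at least three library SD, with initial intensity B-score within 5 SD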
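Assay system: CHO-K1 cells stably expressing KCNQ1. Medium: assay buffer for compound exposure, DMSO matched across wells. Timing: 37 °C overnight plating, 90-min dark dye load, 20-min compound pretreatment. Signal: kinetic FluxOR fluorescence, 10 s baseline plus 110 s post-stimulus.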
* = called active by the depositor.

How did O=C(CN1C(=O)/C(=C/c2ccccc2)SC1=S)N1CCN(CCc2ccccn2)CC1 do in these assays?
KCNQ1 block: inactive; hERG rescue: -8; KCNK9 block: inactive; KCNK3 block: inactive; Kir21 block: 1.1; KCNQ1 pot: inactive

What do the screens show for `O=C(/C=C/c1ccccc1)Nc1cccc(C(=O)N2CCCC2)c1`?
KCNK3 block: inactive

Results for CCN(CC)C(=O)COc1ccc2oc(C)c(C(=O)OC(C)C)c2c1 ?
KCNQ1 block: inactive; hERG rescue: -19; KCNK9 block: inactive; KCNK3 block: inactive; Kir21 block: -4.2*; KCNQ1 pot: inactive

What do the screens show for `Cc1cc([N+](=O)[O-])ccc1NC(=O)CSc1nncn1-c1cccnc1`?
KCNQ1 block: inactive; hERG rescue: -6; KCNK9 block: inactive; KCNK3 block: inactive; Kir21 block: 1.4; KCNQ1 pot: inactive

Results for CC(C)C[C@@H](CN)NC(=O)c1nc[nH]c1C(=O)N[C@@H](CC(C)C)C(=O)CNC[C@H](C)NC(=O)c1nc[nH]c1C(=O)N[C@@H](C)C(=O)O ?
KCNK3 block: inactive

Results for O=C(O)c1ccc(S(=O)(=O)N2CCCc3ccccc32)cc1 ?
KCNQ1 block: inactive; hERG rescue: -3; KCNK9 block: inactive; KCNK3 block: inactive; Kir21 block: 0.05; KCNQ1 pot: inactive

What do the screens show for `O=C(O)Cn1cc(C(=O)c2cccs2)c2ccccc21`?
KCNQ1 block: inactive; hERG rescue: -9; KCNK9 block: inactive; KCNK3 block: inactive; Kir21 block: 2.5; KCNQ1 pot: inactive

Results for Cc1cc(C)cc(C(=O)NC(CC(N)=O)c2ccc(N3CCCCCC3)c([N+](=O)[O-])c2)c1 (configuration not stated) ?
KCNQ1 block: 7*; hERG rescue: -9; KCNK9 block: inactive; KCNK3 block: inactive; Kir21 block: 1.4; KCNQ1 pot: inactive

Results for Oc1ccc2ccccc2c1N=Nc1ccccn1 ?
KCNQ1 block: inactive; hERG rescue: -6; KCNK9 block: -7.3*; KCNK3 block: inactive; Kir21 block: -2.4; KCNQ1 pot: inactive

What do the screens show for `CCCCn1c(=O)[nH]c2nc3cc(N)ccc3nc2c1=O`?
KCNK3 block: inactive

Results for CC(C(=O)NCCCc1ccccc1)n1cccc1C(=O)c1ccccc1 (configuration not stated) ?
KCNQ1 block: inactive; hERG rescue: -11; KCNK9 block: inactive; KCNK3 block: inactive; Kir21 block: -6.4*; KCNQ1 pot: inactive

What do the screens show for `CC(C)(CNS(C)(=O)=O)SCc1ccc(Cl)cc1`?
KCNQ1 block: inactive; hERG rescue: -7; KCNK9 block: inactive; KCNK3 block: inactive; Kir21 block: -0.97; KCNQ1 pot: inactive

Results for Cc1cc(Nc2ccccc2)n(C(=O)c2ccc(Cl)cc2)n1 ?
KCNQ1 block: inactive; hERG rescue: -7; KCNK9 block: -6.6*; KCNK3 block: inactive; Kir21 block: -0.31; KCNQ1 pot: inactive

How did CCOC(=O)C(CCCCOc1cccc(CC)c1)C(=O)OCC do in these assays?
KCNQ1 block: inactive; hERG rescue: -13; KCNK9 block: inactive; KCNK3 block: inactive; Kir21 block: -2.3; KCNQ1 pot: inactive

What do the screens show for `S=C(NCCNCc1ccccc1)NC1CCCCC1`?
KCNQ1 block: inactive; hERG rescue: -15; KCNK9 block: -7.1*; Kir21 block: 2.1; KCNQ1 pot: inactive

How did CC(C)c1ccc(OCC(=O)NNC(=S)NC(=O)c2ccco2)c(Br)c1 do in these assays?
KCNQ1 block: inactive; hERG rescue: -13; KCNK9 block: inactive; KCNK3 block: inactive; Kir21 block: 0.25; KCNQ1 pot: 47*

What do the screens show for `COc1ccc(S(=O)(=O)N2CCc3ccccc3C2)cc1OC`?
KCNQ1 block: inactive; hERG rescue: -12; KCNK9 block: inactive; KCNK3 block: inactive; Kir21 block: -4.2*; KCNQ1 pot: inactive

What do the screens show for `O=C(Nc1ccccc1N1CCN(c2ccc(F)cc2)CC1)C1CCCCC1`?
KCNQ1 block: inactive; hERG rescue: -7; KCNK9 block: -6.7*; KCNK3 block: inactive; Kir21 block: 0.84; KCNQ1 pot: inactive

How did N#CC1=C2N=C(N)c3ccccc3N2C2=C(C(=O)CCC2)C1c1ccccc1F (configuration not stated) do in these assays?
KCNQ1 block: inactive; hERG rescue: -10; KCNK9 block: inactive; KCNK3 block: inactive; Kir21 block: 0.95; KCNQ1 pot: inactive

How did COc1ccc(-c2cn(-c3ccc(OC)cc3)c3[n+]2-c2ccccc2CC3)cc1 do in these assays?
KCNQ1 block: 6*; hERG rescue: -18; KCNK9 block: inactive; KCNK3 block: inactive; Kir21 block: -3.5; KCNQ1 pot: inactive

Results for Cc1noc(C)c1CSc1nc2ccccc2n1CCc1ccccc1 ?
KCNQ1 block: inactive; hERG rescue: -15; KCNK9 block: inactive; KCNK3 block: inactive; Kir21 block: -7.2*; KCNQ1 pot: inactive

What do the screens show for `Cn1nc(C(=O)N2CCCCC2)c2c1-c1ccccc1S(=O)(=O)C2`?
KCNQ1 block: inactive; hERG rescue: -5; KCNK9 block: inactive; KCNK3 block: inactive; Kir21 block: -0.55; KCNQ1 pot: inactive

How did CCOC(=O)C1CCCN(C(=O)CCn2nnnc2CN2CCOCC2)C1 (configuration not stated) do in these assays?
KCNQ1 block: inactive; hERG rescue: -7; KCNK9 block: inactive; KCNK3 block: inactive; Kir21 block: 0.68; KCNQ1 pot: inactive

What do the screens show for `CCN(c1ccc(OC)cc1)S(=O)(=O)c1csc(C(=O)N2CCCC2)c1`?
KCNQ1 block: inactive; hERG rescue: -7; KCNK9 block: inactive; KCNK3 block: inactive; Kir21 block: -0.65; KCNQ1 pot: inactive

What do the screens show for `CCN(CC)S(=O)(=O)c1ccc(O)c(C(=O)OCC(=O)NC23CC4CC(CC(C4)C2)C3)c1`?
KCNK3 block: inactive

How did COc1ccc(S(=O)(=O)N(C)C[C@H]2Oc3c(NC(=O)C4CCCCC4)cccc3C(=O)N([C@H](C)CO)C[C@@H]2C)cc1 do in these assays?
KCNK3 block: inactive

How did CC(C)(C)c1cc(CCC(=O)NNC(=S)NC(=O)c2ccccc2)cc(C(C)(C)C)c1O do in these assays?
KCNQ1 block: inactive; hERG rescue: -8; KCNK9 block: inactive; KCNK3 block: inactive; Kir21 block: 0.07; KCNQ1 pot: 36*

How did CCC(=O)N(CC)c1nc(-c2ccc(OC)cc2)cs1 do in these assays?
KCNQ1 block: inactive; hERG rescue: 9.0*; KCNK9 block: inactive; KCNK3 block: inactive; Kir21 block: -0.02; KCNQ1 pot: inactive

Screening data deposited in PubChem BioAssay by Johns Hopkins Ion Channel Center.
